Screens as filed in PubChem BioAssay.
Only some compounds are listed: those with a hit (about 2.9% of all), similar ones and a draw of the others.
S100A4 inh HTS: inhibitors of human S100A4 binding to myosin IIA peptide | S100A4/TAMRA-MyoIIA peptide fluorescence polarization | P26447 | AID 652163 | 0.14% of 360,000 active | inhibition, % at 10.7 µM;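 active means mean inhibition of at least 70% across replicates, with every replicate also reaching that level; inconclusive means mean inhibition reaches 70% but some replicates fall short; inactive means mean inhibition below 70%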
Target sequence (P26447 whole entry, looked up): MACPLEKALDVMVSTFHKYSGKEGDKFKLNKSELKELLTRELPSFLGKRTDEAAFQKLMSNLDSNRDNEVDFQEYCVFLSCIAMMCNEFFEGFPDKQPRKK
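Test system: S100A4 monomer protein. Medium: HEPES buffer with Ca2+, pH 7.2. Reagent: fluorescent myosin IIA peptide, 5 nM. Compound dosing: single-point compound testing. Timing: 5 min between mix addition and reading. Benchmarks: DMSO neutral and TFP positive wells.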
CAL PDZ FP-1: inhibitors of human CAL PDZ peptide binding | inhibition, % at 20 µM | 0.02% of 330,000 active | purified CAL PDZ, TMR-peptide fluorescence polarization, 1 h;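 active means highest replicate inhibition of at least 40%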;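 further: plate controls were DMSO neutral control wells for no effect and unlabeled competitor peptide control wells for full effect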
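Assay system – tagged CAL PDZ protein CerCALP, purified · Timing – 1 h at RT · Compound – single point, 20 µM · Measured by – fluorescence polarization from S- and P-plane intensities, G-factor corrected · Evaluation – inhibition from polarization loss · Probe or stimulus – TMR reporter peptide T*-PRC34 · Buffer or medium – pH 7.4 phosphate-saline buffer, reducing agent, detergent, IgG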
ERAP1 inh: inhibitors of human ERAP1 aminopeptidase; Q9NZ08; recombinant ERAP1, Leu-AMC fluorescence, 60 min; inhibition, % at 10.7 µM; 0.15% of 340,000 active;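 active means mean replicate inhibition of at least 30%, or all replicates individually reaching that 30% level; inactive means mean below 30% and not every replicate reaching it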;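 further: 0% = neutral control wells and 100% = L-leucinethiol positive control wells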
DENV2 CPE rescue: DENV2-induced cell death inhibition | DENV2-infected cells, cytopathic effect rescue, plate reader | CPE inhibition, % at 9.99 µM | 1.7% of 350,000 active; in the data active means CPE inhibition above about 20%, passing the limit was not always enough; inconclusive means no clear call, values can overlap the other calls; tested in BHK-21 cells;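 further: 0% = median of neutral control wells and 100% = median of positive control wells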
CAL PDZ FP-2: CAL PDZ (human) peptide binding inhibition; Q9HD26; purified CAL PDZ, TMR-peptide fluorescence polarization, 1 h; inhibition, % at 24.9 µM; 0.92% of 300,000 active; AID 602252;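 active means mean inhibition of at least 30% with at least half of replicates also reaching 30%; inconclusive means no clear call, values can overlap the other calls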;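 further: 0% = DMSO neutral control and 100% = excess unlabeled competitor peptide PRC23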
SIRT5 block: blocks human SIRT5 desuccinylation of peptide. Q9NXA8. Purified SirT5, succinyl-peptide AMC, trypsin-coupled fluorescence. inhibition, % at 15 µM. 1.1% of 330,000 active. AID 652115; in the data active means inhibition above about 15%; inconclusive means no clear call, values can overlap the other calls
Target sequence (Q9NXA8 whole entry, looked up): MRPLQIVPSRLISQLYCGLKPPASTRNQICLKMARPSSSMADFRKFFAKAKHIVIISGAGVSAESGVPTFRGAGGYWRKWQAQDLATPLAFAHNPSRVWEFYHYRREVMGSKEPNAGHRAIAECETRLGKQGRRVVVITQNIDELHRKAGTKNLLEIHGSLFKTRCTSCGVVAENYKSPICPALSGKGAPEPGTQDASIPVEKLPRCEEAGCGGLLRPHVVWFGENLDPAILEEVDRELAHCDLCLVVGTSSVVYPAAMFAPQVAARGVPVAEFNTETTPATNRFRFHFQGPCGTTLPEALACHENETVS
* hit, by the source's call.

Screening Cc1ccc(CNC(=O)CCS(=O)(=O)c2cc3c(cc2Cl)NC(=O)CO3)cc1 returned S100A4 inh HTS 2, CAL PDZ FP-1 -1, ERAP1 inh 1, DENV2 CPE rescue 16, CAL PDZ FP-2 0 and SIRT5 block -1.
CCOc1cc(N2CCOCC2)c(OCC)cc1NC(=O)COC(=O)c1cc(C)cc(C)c1 was read as S100A4 inh HTS 1, CAL PDZ FP-1 0, ERAP1 inh 6, DENV2 CPE rescue -1, CAL PDZ FP-2 -6 and SIRT5 block -2.
For COc1ccc(OC)c(C(=O)COC(=O)CNC(=O)c2ccccc2)c1 the results were S100A4 inh HTS 1, CAL PDZ FP-1 0, ERAP1 inh 0, DENV2 CPE rescue 3, CAL PDZ FP-2 -4 and SIRT5 block 15*.
Screening CN(C)CC(=O)N1[C@H](C(=O)NC2CCCC2)[C@@H](CO)[C@@H]2Cn3c(ccc(-c4ccc(F)cc4)c3=O)[C@@H]21 returned S100A4 inh HTS 5, ERAP1 inh 1, DENV2 CPE rescue -1 and SIRT5 block -9.
C[C@@H]1CCCCO[C@H](CN(C)S(=O)(=O)c2cccs2)[C@@H](C)CN([C@H](C)CO)C(=O)c2cc(NS(=O)(=O)c3cccs3)ccc2O1 was read as S100A4 inh HTS 4, ERAP1 inh 6, DENV2 CPE rescue 59* and SIRT5 block 4.
Screening C/C=C/c1ccc([C@@H]2[C@@H](CN(C)S(C)(=O)=O)N(C(C)=O)[C@H]2CO)cc1 returned S100A4 inh HTS -1, ERAP1 inh -7, DENV2 CPE rescue 1 and SIRT5 block -1.
`C[C@@H]1CN([C@@H](C)CO)C(=O)c2c(c3ccccc3n2C)-c2ccccc2CO[C@H]1CN(C)C(=O)Nc1cccc(Cl)c1Cl` gave S100A4 inh HTS 4, ERAP1 inh 2, DENV2 CPE rescue 40* and SIRT5 block -5.
Screening CNC[C@@H]1OCCCC[C@H](C)Oc2ccc(NC(=O)NC(C)C)cc2C(=O)N([C@H](C)CO)C[C@H]1C returned S100A4 inh HTS 2, ERAP1 inh 1, DENV2 CPE rescue -2 and SIRT5 block 1.
For CC1(Cc2ccc(Cl)cc2)C(=O)Nc2ccc(-c3cccnc3)cc21 (stereo unspecified) the results were S100A4 inh HTS 1, ERAP1 inh -1, DENV2 CPE rescue 8 and SIRT5 block 1.
For CCNC(=O)C1CCCN(C(=O)c2ccc(OC)cc2)CC1 (stereo unspecified) the results were S100A4 inh HTS -3, ERAP1 inh -2, DENV2 CPE rescue -4 and SIRT5 block -5.
For Cc1nn(C)cc1NC(=O)C[C@H]1CC[C@H]2[C@@H](COc3ccc(NC(=O)NC(C)C)cc3C(=O)N2C)O1 the results were S100A4 inh HTS -13, ERAP1 inh 1, DENV2 CPE rescue inconclusive and SIRT5 block 5.
`CCNC(=O)Nc1ccc2c(c1)C(=O)N(C)[C@H]1CC[C@H](CC(=O)NCCOC)O[C@@H]1CO2` gave S100A4 inh HTS 5, ERAP1 inh -6, DENV2 CPE rescue -2 and SIRT5 block -5.
O=C(CC(F)(F)F)N1C[C@H]2[C@@H](c3ccccc31)[C@H](CO)N2C(=O)CN1CCOCC1 was read as S100A4 inh HTS 11, ERAP1 inh -3, DENV2 CPE rescue 1 and SIRT5 block 0.
For CCCCn1c(O)c(N=Nc2ccccn2)c2ccccc21 the results were CAL PDZ FP-1 -3 and CAL PDZ FP-2 2.
For CCOc1ccc(NC(=O)CSc2nnnn2-c2ccc(C(N)=O)cc2)cc1 the results were S100A4 inh HTS -3, ERAP1 inh 1, DENV2 CPE rescue -1, CAL PDZ FP-2 66* and SIRT5 block -1.
CCn1nc(C(=O)OCC(=O)N(CCC#N)c2ccccc2)c2ccccc2c1=O was read as S100A4 inh HTS 2, CAL PDZ FP-1 0, ERAP1 inh 2, DENV2 CPE rescue 75*, CAL PDZ FP-2 -2 and SIRT5 block 1.
COc1ccc(C(=O)N2CCC2(C)C(=O)O)cc1F (stereo unspecified) was read as S100A4 inh HTS -3, ERAP1 inh -2, DENV2 CPE rescue 79* and SIRT5 block -1.
